Laboratory results: ChEMBL document CHEMBL1148742, “Structure-activity relationship of 2-oxoamide inhibition of group IVA cytosolic phospholipase A2 and group V secreted phospholipase A2” (2007)

Legend:
Homo sapiens [1] = species: Homo sapiens; assay: Inhibition of human GIVA cPLA2
In short: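 Pure native human GIVA cPLA2 (10 ng) in 100 mM HEPES pH 7.5, 80 µM CaCl2, 0.1 mg/mL fatty acid-free BSA, 2 mM DTT. Substrate was mixed micelles of 97 µM 1-palmitoyl-2-[14C]arachidonoyl PC, 3 µM PIP2 and 400 µM Triton X-100, in 1% DMSO. Incubated 10-60 min at 40 °C; [14C]-AA release measured by modified Dole assay and compared with DMSO-only control. XI(50) expressed as mole fraction of inhibitor over inhibitor plus substrate plus detergent.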

Homo sapiens [2] = species: Homo sapiens; assay: Inhibition of GV sPLA2 at 0.091 mole fraction
In short: (§1)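 Recombinant human GV sPLA2, expressed in E. coli as inclusion bodies, sulfonated, refolded and purified (>90%). Enzyme (40 ng) in 50 mM Tris-HCl pH 8.0, 5 mM CaCl2, with mixed micelles of 100 µM 1-palmitoyl-2-[14C]palmitoyl PC and 400 µM Triton X-100, in 1% DMSO. Incubated 10-60 min at 40 °C; released [14C]-palmitic acid measured by modified Dole extraction. Inhibitor dose expressed as mole fraction.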

Rattus norvegicus [3] = assay: Antiinflammatory activity against carrageenan-induced paw edema in rat; assay type: functional
In short: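 Compound given ip at the same time as intradermal carrageenan into the rat paw; rats were euthanized after 3.5 h. Edema was taken as injected minus uninjected paw weight and expressed as percent inhibition versus controls. Four doses were used, each on two groups of five animals, averaged over two experiments. ED50 was derived from the four doses; Student's t-test was used.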

Rattus norvegicus [4] = assay: Analgesic activity in rat assessed as decrease in writhes at 0.0165 mmol/kg, ip; assay type: functional; design: scale not given: the % may be the effect or the level left
In short: (§2)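 Rat writhing test: compound given ip 30 min before ip acetic acid. Each animal's total writhes were compared with a vehicle-treated control group, and analgesic activity was expressed as percent decrease in writhes.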

Rattus norvegicus [5] = assay: Analgesic activity in rat assessed as decrease in writhes at 0.008 mmol/kg, ip; assay type: functional; design: scale not given: the % may be the effect or the level left; in short: as §2
Rattus norvegicus [6] = assay: Analgesic activity in rat assessed as decrease in writhes at 0.00005 mmol/kg, ip; assay type: functional; design: scale not given: the % may be the effect or the level left; in short: as §2
Rattus norvegicus [7] = assay: Analgesic activity in rat assessed as decrease in writhes at 0.0001 mmol/kg, ip; assay type: functional; design: scale not given: the % may be the effect or the level left; in short: as §2
Homo sapiens [8] = species: Homo sapiens; assay: Inhibition of GV sPLA2 at 0.048 mole fraction; in short: as §1
Rattus norvegicus [9] = assay: Analgesic activity in rat assessed as decrease in writhes at 0.01 mmol/kg, ip; assay type: functional; design: scale not given: the % may be the effect or the level left; in short: as §2
Homo sapiens [10] = species: Homo sapiens; assay: Inhibition of GV sPLA2 at 0.02 mole fraction; in short: as §1
Homo sapiens [11] = species: Homo sapiens; assay: Inhibition of GV sPLA2 at 0.01 mole fraction; in short: as §1
Homo sapiens [12] = species: Homo sapiens; assay: Inhibition of GV sPLA2 at 0.040 mole fraction; in short: as §1

XI50 (Homo sapiens [1])	inhibition (Homo sapiens [2])	SMILES	further results
0.005	26%	CCCCCCCCCCCCCC(=O)C(=O)N[C@@H](CCCC)CCCC(=O)O	–
–	12%	CCCCCCCCCCC(=O)C(=O)N[C@H](CCC(=O)O)C(=O)NCC	–
–	31%	COC(=O)CCCNC(=O)C(=O)CCCCc1ccccc1	–
–	20%	CCCCCCCCCCCCCCC(=O)C(=O)N[C@@H](CCCC)COC(=O)NCCCCCCCC	–
–	15%	CCCCCCCCCCC(=O)C(=O)N[C@@H](CCC(=O)O)C(=O)O	–
0.017	–	CCCCCCCCCCCCCCC(=O)C(=O)NCCCC(=O)O	–
0.025	33%	CCCCCCCCCCCCCCC(=O)C(=O)N[C@@H](CCC(=O)O)C(=O)NCCCCCCCCCC	ED50 (Rattus norvegicus [3]): 16.5 µmol/kg; Activity (Rattus norvegicus [4]): 11%
0.008	–	CCCCCCCCCCCCCCC(=O)C(=O)N[C@@H](CCCC)CCC(=O)O	ED50 (Rattus norvegicus [3]): 8 µmol/kg; Activity (Rattus norvegicus [5]): 65%
0.005	–	CCCCCCCCCCCCCCC(=O)C(=O)N[C@@H](CCCC)CCCC(=O)O	ED50 (Rattus norvegicus [3]): 0.05 µmol/kg; Activity (Rattus norvegicus [6]): 71%
–	60%	CCCCCCCCCCC(=O)C(=O)N[C@@H](CCCC)C(=O)O	–
–	22%	CCCCCCCCCCCCCCC(=O)C(=O)NCCCC(=O)OC	–
–	30%	CCCCCCCCCCCCCCCCNC(=O)C(=O)CC	–
0.027	–	CCCCCCCCCCCCCC(=O)C(=O)N[C@@H](CCCC)CC(=O)O	–
–	30%	CCCCCCCCCCC(=O)C(=O)N[C@@H](CCC(=O)O)C(=O)NCC	–
0.009	–	CCCCCCCCCCC(=O)C(=O)N[C@@H](CCCC)CCC(=O)O	–
–	60%	CCCCCCCCCCC(=O)C(=O)N[C@@H](CCC(=O)O)COC(=O)NCCCCCCCC	–
0.011	–	CCCCCCCC/C=C\CCCCCCCC(=O)C(=O)NCCCC(=O)O	ED50 (Rattus norvegicus [3]): 0.1 µmol/kg; Activity (Rattus norvegicus [7]): 53%
–	27%	O=C(O)CCCNC(=O)C(=O)CCCCc1ccccc1	–
–	48%	COC(=O)CCCNC(=O)C(=O)CCCc1ccccc1	–
–	–	CCCCCCC(=O)C(=O)NCCCC(=O)O	inhibition (Homo sapiens [8]): 27%
–	45%	NC(=O)C(=O)CCCCc1ccccc1	–
0.02	–	CCCCCCCCCCC(=O)C(=O)N[C@@H](CCC(=O)OC)COC(=O)NCCCCCCCC	–
0.025	22%	CCCCCCCCCCC(=O)C(=O)N[C@@H](CCCC)CCCCC(=O)O	ED50 (Rattus norvegicus [3]): 10 µmol/kg; Activity (Rattus norvegicus [9]): 33%
0.013	22%	CCCCCCCCCCCCCC(=O)C(=O)N[C@@H](CCCC)CCCCC(=O)O	–
–	–	CCCCCCCC/C=C\CCCCCCCCNC(=O)C(=O)CCCCCCCCCCCCCC	inhibition (Homo sapiens [10]): 37%
0.01	30%	CCCCCCCCCCCCCC(=O)C(=O)N[C@@H](CCCC)CCC(=O)O	–
–	–	CCCCCCCC/C=C\CCCCCCCCNC(=O)C(=O)CCCCCC	inhibition (Homo sapiens [11]): 22%
–	34%	O=C(O)CCCNC(=O)C(=O)CCCc1ccccc1	–
0.012	–	CCCCCCCC/C=C\CCCCCCCC(=O)C(=O)NCCCC(=O)OC	inhibition (Homo sapiens [12]): 24%
–	14%	CCCCCCC(=O)C(=O)N[C@H](CCC(=O)O)Cc1ccccc1	–
